Test results taken from ChEMBL document CHEMBL1144484, “High selective leishmanicidal activity of 3-hydroxy-2-methylene-3-(4-bromophenyl)propanenitrile and analogous compounds” (Eur J Med Chem, 2007).

How the values were obtained:
Leishmania amazonensis [1] = test: Antileishmanial activity against GFP tagged Leishmania amazonensis Josefa promastigote at 50 uM; type: functional
How it was run: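 Triplicate wells of 10⁵ GFP-transfected promastigotes in DMEM with 5% serum and 1% DMSO, with compound, held 72 h at 27 °C. Fluorescence intensity read on a plate fluorometer. Results given as percent inhibition, mean of triplicates with SD.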

[2] = test system: Peritoneal macrophage cell; test: Effect on nitric oxide production in mouse peritoneal macrophages at 50 uM after 48 hrs; type: functional
How it was run: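 Supernatants from mouse peritoneal macrophage cultures incubated 48 h with compound. Nitrite measured by a modified Griess method. IFN-gamma at 10 U/ml served as positive control. Triplicate means.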

[3] = Cytotoxicity against mouse peritoneal macrophages assessed as LDH release at 50 uM after 48 hrs; type: cell-based; settings: peritoneal macrophage cell
How it was run: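 Uninfected adherent mouse peritoneal macrophages exposed to compound for 48 h at 37 °C. LDH released into the medium measured with a commercial kit. 2% Triton X-100 set maximum release and 1% DMSO set minimum. Triplicate means with SD.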

Leishmania amazonensis [4] = test: Antileishmanial activity against GFP tagged Leishmania amazonensis Josefa amastigote infected mouse peritoneal macrophages at 50 uM after 72 hrs; type: functional
How it was run: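 GFP L. amazonensis (Josefa)-infected mouse peritoneal macrophages (10⁶ cells, 5 × 10⁶ promastigotes, 4 h at 37 °C), washed, exposed to compound for 72 h in 1% DMSO. Monolayer fluorescence measured. Percent inhibition scaled between untreated infected cells and uninfected macrophages. Vehicle control was 1% DMSO. Triplicate means with SD.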

Leishmania amazonensis [5] = test: Antiamastigote activity against GFP tagged […] amastigote infected mouse peritoneal macrophages; type: functional, organism-based
How it was run: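 Mouse peritoneal macrophages (10⁶) infected 4 h at 37 °C with 5 × 10⁶ GFP-expressing L. amazonensis (Josefa) promastigotes, washed, then cultured 72 h with compound in 1% DMSO. Monolayer fluorescence read as parasite growth. Uninfected macrophages set maximum inhibition and untreated infected cells set minimum. IC50 obtained by linear regression.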

IC50 (Leishmania amazonensis [5]) | Molecule | Activity (Leishmania amazonensis [1]) | Activity [2] | Activity [3] | Activity (Leishmania amazonensis [4])
– | C=C(C#N)C(O)c1ccccc1OC (stereo unspecified) | 30% | 0.4 µM | 6.1% | 14.7%
– | C=C(C#N)C(OC(C)=O)c1ccc([N+](=O)[O-])cc1 (stereo unspecified) | 59.3% | 0 µM | 0% | 21.5%
– | C=C(C(=O)OC)C(O)c1ccc([N+](=O)[O-])cc1 (stereo unspecified) | 67.3% | -3.7 µM | 41.6% | 80.6%
49.3 µM | C=C(C#N)C(O)c1ccccc1 (stereo unspecified) | 42.2% | -1.6 µM | 0% | 48.1%
– | C=C(C#N)C(O)c1ccc([N+](=O)[O-])cc1 (stereo unspecified) | 47% | 5 µM | 41.7% | 93.9%
11.2 µM | C=C(C#N)C(O)c1ccc2ccccc2c1 (stereo unspecified) | 24% | -7.1 µM | 26.6% | 95.6%
– | pentostam | 0% | 0 µM | – | 35.3%
– | C=C(C(=O)OC)C(O)c1ccc(F)cc1 (stereo unspecified) | 32.4% | -4.8 µM | 0% | 33.6%
– | C=C(C#N)C(O)c1cc(OC)ccc1OC (stereo unspecified) | 22.3% | -4.9 µM | 0% | 35.3%
– | C=C(C#N)C(O)c1ccc(O)c(OC)c1 (stereo unspecified) | 6.6% | -2.3 µM | 0% | 19.7%
12.5 µM | C=C(C#N)C(O)c1ccc(Br)cc1 (stereo unspecified) | 17.5% | 2.5 µM | 0% | 84.3%
– | C=C(C(=O)OC)C(O)c1ccc(C)cc1 (stereo unspecified) | 32.4% | -3.7 µM | 0% | 28.7%
– | C=C(C#N)C(O)c1ccc2c(c1)OCO2 (stereo unspecified) | 25.5% | -2.1 µM | 0% | 9.1%
42.8 µM | C=C(C(=O)OC)C(O)c1ccc(C(F)(F)F)cc1 (stereo unspecified) | 67.6% | -3.5 µM | 36.2% | 89%
– | C=C(C(=O)OC)C(O)c1ccccc1 (stereo unspecified) | 37.6% | -2.1 µM | 0% | 14.4%
– | C=C(C#N)C(O)c1ccc(C(F)(F)F)cc1 (stereo unspecified) | 62.8% | -4 µM | 36.3% | 86%
– | C=C(C(=O)OC)C(O)c1cccnc1 (stereo unspecified) | 39.6% | 0.1 µM | 13.2% | 8.9%
